In this series the test system is MS2 coat protein. Description: apparent Kd, MS2 coat protein; higher = weaker binding; RNA-MaP array; FMN 200 µM where present. In a few lines:
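Apparent Kd: the median of filtered binding-curve fits from single clusters. Designs were transcribed on Illumina sequencing-chip clusters by stalled E. coli RNA polymerase and titrated with SNAP-549-labelled MS2 coat protein from 0.7 or 1.5 nM, doubling to 3 µM, in 100 mM Tris-HCl pH 7.5, 80 mM KCl, 4 mM MgCl2, BSA, DTT, yeast tRNA and Tween-20. Each series ran without and then with constant ligand, and green signal was normalised to red-channel RNA signal and control-cluster median Fmax.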

The mark [1] stands for this setting: designed as: OFF switch for flavin mononucleotide, no ligand.
The mark [2] stands for this setting: ligand present: flavin mononucleotide, designed as: OFF switch for flavin mononucleotide.
Where [3] appears, read: designed as: ON switch for flavin mononucleotide, no ligand.
Where [4] appears, read: ligand present: flavin mononucleotide, designed as: ON switch for flavin mononucleotide.

We go through 48 sequences from the EternaBench riboswitch data.

Usually apparent Kd stands for the concentration giving half-maximal binding under the conditions of the assay. Consider “GGCGGUGAUCUAUUAGGACACAUGAGGAUCACCCAUGUGACAGAGGAUAUACGGAACUUUGGAUAGUAGAAGGCUGUCGCAAAA”, for which the “apparent Kd” value worked out at 315 nM under setting [1] and 119 nM under setting [2].
Turning to “AGUUUUGUACAUGAGGAUCACCCAUGUUAAUAUGUGGUAGUCAGAAGGCAUUGUUAGUGUUUAUAUGAGGAUAUGAUUAGUCAG”, the “apparent Kd” value by setting is: under setting [3], 50.3 nM; under setting [4], 26.4 nM.
Take “GCCUCAGAAUUAAUUGUGAGAAGCAGAAGGCUAUAUCUUAUGUUAAACAUGAGGAUCACCCAUGUAGAGGAUAUGCUAUUACAG”: the “apparent Kd” value under setting [1] was 7.68 nM and the “apparent Kd” value under setting [2] amounted to 17.7 nM.
The like results for “CUGAUGUUAGGAUAUCAGGCCGUGCGCGAAGGCGGGCAGCAUGAGAAGGAACAUGAGGAUCACCCAUGUGACGA” were, in that order, 27.2 nM and 67.8 nM.
“GGGUGGCGUAGAGGAUAUGUGGUACAUGAGGAUCACCCAUGUGCAUAUGAUGUUCGUGUUUAUGUAUAGAAGGCUACGUCGCUA”: the “apparent Kd” value was 12.5 nM under setting [3] and 12.3 nM under setting [4].
For “GUUACAUGAGGAUCACCCAUGUAUGUGUGGGAGUAAGUGUCUUAGGAUAUCUAUUAGUUAAAUUAAGAGAAGGAAGAUUGUUGU”, in that order: 119 nM and 127 nM.
In the case of “ACCGGUGUAGGAUAUAUCUGGGAUGAAGAUGAUCCUGCUAAACAUGAGGAUCACCCAUGUAGAAGGAUGCCUGG”, the “apparent Kd” value by setting is: under setting [1], 83.6 nM; under setting [2], 178 nM.
The like results for “GGUGUGGCAGGAUAUACAUCGAAGGGUGCAAAGGGCUCGGCACAUGAGGAUCACCCAUGUAGAAGGGCCUACCA” were, in that order, 14.9 nM and 20.7 nM.
The like results for “ACCGAUAGAGGAUAUACAGGUCGAUACAUGAGGAUCACCCAUGUUACCCUCGGUACACCCGUAGAAGGUUGUGGCU” were, in that order, 263 nM and 248 nM.
Consider “GCUUGUGAAGGAUAUACUGGCGGCGUGCGCUCGAAGCACGCACAUGAGGAUCACCCAUGUAGAAGGUCAGGCGU”, for which the “apparent Kd” value by setting is: under setting [1], 16.3 nM; under setting [2], 13.8 nM.
As to “AAGAAACAUGAGGAUCACCCAUGUAGAAAUAUGGGAGGAUAUACGAAGACGAAAGUCAAAGUAGAAGGCCUAAAAG”, the “apparent Kd” value runs as follows: under setting [3], 94.6 nM; under setting [4], 27.7 nM.
Take “UGAUUGAGAUUGUAGGAUAUUGGAAAAGCCACAUGAGGAUCACCCAUGUCAAAAAAAAAAAAAAACAAGAAGGGCGGUUUUAGUUA”: the “apparent Kd” value is 72.9 nM under setting [3] and 61.8 nM under setting [4].
Turning to “CGGGUCAACAUGAGGAUCACCCAUGUACUGCUAAUGCAGUCACAGGAUAUCUUCGGUAGAUUAGAAGAGAAGGGUGAUGCCCAG”, the “apparent Kd” value is, setting by setting: under setting [3], 136 nM; under setting [4], 117 nM.
The like results for “CUAUUGGUAACAGGAUAUAUGAGUCCUACAUGAGGAUCACCCAUGUAGGUGGUCAAACGUGAUUAGUAGAAGGGUUACCAAUAG” were, in that order, 12.2 nM and 6.18 nM.
“AUACUUAAUGAAGGAUAUCUUAGCAUAAACCUGAGAGAAGGUCAUUAUUACAUGAGGAUCACCCAUGUUGUGGUUAAUGGGUAA”: the “apparent Kd” value by setting is: under setting [1], 264 nM; under setting [2], 327 nM.
Take “GAAAAACAUGAGGAUCACCCAUGUGAGAAUAUGGGAGGAUAUUCAAAGACGAAAGUCAAAGAAGAAGGCCUAAAAG”: the “apparent Kd” value runs as follows: under setting [3], 153 nM; under setting [4], 37.4 nM.
Turning to “CGUGCGUAUGUGAGGAUAUGCUGGUCCUUGGAUCAGCAGAAGGCACAUGAGGAUCACCCAUGUGGUGUCGUACA”, the “apparent Kd” value reads like this: under setting [1], 273 nM; under setting [2], 20.1 nM.
Take “AUUAGACAUGAGGAUCACCCAUGUAGGCAGUCAUGAGGAUAUGGACAAGGUGCUCAAGGUCCAGAAGGCAUACGCC”: the “apparent Kd” value reads like this: under setting [3], 29.3 nM; under setting [4], 18.5 nM.
The like results for “CGAUAACCACAGAAGGCCCGGGACAUGAGGAUCACCCAUGUAGAAAGUGGGAGGAUAUGUGUACGCGGCAUGCUGACCUCGUGA” were, in that order, 210 nM and 28.6 nM.
Turning to “AAUUGACCUGUCAGGAUAUAGAGGGAGACUUACAUCUAGAAGGGACAUGAGGAUCACCCAUGUCAGUUGAGACA”, the “apparent Kd” value came out at 19.8 nM under setting [1] and 22.6 nM under setting [2].
The like results for “ACCUCACAUGAGGAUCACCCAUGUUAGGAUAUCUCGACACUCCGCGGGCGGUAGCGUCAGAGAAGGAACGUGCU” were, in that order, 29.1 nM and 24.9 nM.
With “AUUUUAUAAUAGAAGGUAGACUUCAUGAGGAUCACCCAUGUGUUGGUACUAAGGAUAUGUAAUAACAUGAGGAUCACCCAUGUU”, the “apparent Kd” value is, setting by setting: under setting [3], 16.1 nM; under setting [4], 15.2 nM.
Regarding “GUUUCACAUGAGGAUCACCCAUGUGAGGAUAUAGAUUUGUUAACCGUAGUUAAUAGAUCUAGAAGGCGCGUGAU”, the “apparent Kd” value was found to be 60.7 nM under setting [1] and 66.1 nM under setting [2].
As to “ACUUGACAUGAGGAUCACCCAUGUCAGGAUAUAGUAGGACAAAUAAAUAAAAGUUCUACUAGAAGGGACUUGGG”, the “apparent Kd” value under setting [1] worked out at 25.1 nM and the “apparent Kd” value under setting [2] was 45.3 nM.
Consider “AAACACGGACAUGAGGAUCACCCAUGUGGCGAAAGCCUUGGAAGAAGGCCGUAUGCAAAGCAUACGGAGGAUAUUCAUACCGUG”, for which the “apparent Kd” value is, setting by setting: under setting [3], 15.6 nM; under setting [4], 5.85 nM.
For “UUUGUCAUCGAGAAGGCCUCAACAUGAGGAUCACCCAUGUUGUAAUAUGGGAGGAUAUCGAUGAUACAGCUACGUUUCGUAAAA”, in that order: 20 nM and 5.58 nM.
Consider “AAUGAGACCGCAGGAUAUCCACAUGAGGAUCACCCAUGUUCUCAGAUCAGAAGCACGAUCUGCGAGGAGAAGGGCGACCUCAUA”, for which the “apparent Kd” value is, setting by setting: under setting [3], 563 nM; under setting [4], 37.6 nM.
In the case of “UGAUCGAGAGAUCUUAGAUUCUGGUAGGAUAUACAUUAUGAAAAUUUUACAUGAGGAUCACCCAUGUAGAAGGACUAGAGUCUA”, the “apparent Kd” value by setting is: under setting [1], 5.44 nM; under setting [2], 6.33 nM.
For “GCAGCUAAUGCAGGAUAUCAGCACGUGUAGUGCUGAGAAGGGCACAUGAGGAUCACCCAUGUGAUCAAUUAAUGUUAAUGCUGC”, in that order: 18.1 nM and 57.5 nM.
Regarding “ACGGUGGUCACAGGAUAUCCGGCACGCGUGCCCGGAGAAGGGUGACUCAGAACCACAUGAGGAUCACCCAUGUGCCUUGCCGUA”, the “apparent Kd” value under setting [3] worked out at 186 nM and the “apparent Kd” value under setting [4] was 37.1 nM.
The like results for “GUGCCUUGGGAGAAGGUUAUUGGCAAAGCUAUUAAAGGAUAUUCAUACCGGAAACGGACAUGAGGAUCACCCAUGUGGCACAAA” were, in that order, 752 nM and 208 nM.
For “UCACUCAAGUUAGGAUAUGGAUCGGAAAACGAUCCAGAAGGAACAUGGGAACAUGAGGAUCACCCAUGUUCCAGAAACGAGUGA”, in that order: 413 nM and 155 nM.
Turning to “AGAUGUGAACAUGAGGAUCACCCAUGUGACUAGGUUUAUUUCAGAAGGCAUUUAUAGAGAUUAUAUGAGGAUAUGAAGUUUUAA”, the “apparent Kd” value reads like this: under setting [3], 12.4 nM; under setting [4], 6.45 nM.
For the sequence “CAAAGACAAGCAGGAUAUCACAUGAGGAUCACCCAUGUCGGGAUCACCUGAGAGUGUUUAUUAAGUGAGAAGGGCUAGAUCACC”, the “apparent Kd” value amounted to 17.6 nM under setting [1] and 31.2 nM under setting [2].
For “GCCAGAGCAGGAUAUUCAAUAUCACACAUGAGGAUCACCCAUGUCUAUCGAAAGAUAGAGGGAGAAGGGCUCUGGC”, in that order: 64.3 nM and 18.3 nM.
For “GAUCCGUGGCUUUCGCUUUGUUCACAUGAGGAUCACCCAUGUAGAAGGUAGCGGUUGAAUUUCGCUGAGGAUAUACAUAGGUGC”, in that order: 13.4 nM and 24.3 nM.
The like results for “AAAGUGUGAGGAUAUUCGUAGUACACGGAGACGUGUAUUACGGAGAAGGCACAUGAGGAUCACCCAUGUUCCUU” were, in that order, 20.4 nM and 143 nM.
“AAGAAGUGAGGAUAUACAUGAGGAUCACCCAUGUUAAGAAGAAUUUUAGAGAAAGAAGGUAGAAGGCACAAGAA”: the “apparent Kd” value came to 49.5 nM under setting [1] and 47.1 nM under setting [2].
The like results for “CUUUUGUGAGGAUAUUAGUAGUAAAUAUAUAAAAUUACUACUGAGAAGGCACAUGAGGAUCACCCAUGUUCCUC” were, in that order, 31.5 nM and 194 nM.
For the sequence “UACUACGCAGGAUAUACAUGAGGAUCACCCAUGUGUCUGCGAUAGGCACGUGAUAUCCGUAGAAGGGUGUAGAU”, the “apparent Kd” value is 30.4 nM under setting [1] and 79.5 nM under setting [2].
For “AAAAAACAUGAGGAUCACCCAUGUCAGGAUAUCGUUGAAAAAAAAAAAAAAAAAAAAGCGAGAAGGGACACGAA”, in that order: 72.6 nM and 68.2 nM.
The like results for “GCGUGGUUCUAGAAGGUGCUAGCGAUAAGCUAGCAAGGAUAUAGACAUGAGGAUCACCCAUGUCUUAAUGAAAUGGACACACGC” were, in that order, 5.3 nM and 4.85 nM.
For “CAUUAUUAUCGAGGAUAUCCUAUUGAAAUUCUGGGAGAAGGCGGACUCAACAUGAGGAUCACCCAUGUGGGACGGAUGCUAGGG”, in that order: 22.9 nM and 20 nM.
Consider “UGGUGUGAAGGAUAUACAUGAGGAUCACCCAUGUAUGAGGUGUGUGUUGAGGUGGAGGGUAGAAGGUCAGGUGG”, for which the “apparent Kd” value runs as follows: under setting [1], 30.1 nM; under setting [2], 30.6 nM.
The like results for “UGUGUGAGACAGGAUAUGCUGGAUGAGAGGCGGGUAGAAGGGUCUACAUGAGGAUCACCCAUGUGGCCGGUUGG” were, in that order, 17 nM and 16.9 nM.
For “UGACCCAUGACAUGAGAUGACAUGAGGAUCACCCAUGUGUACAAGGAUAUGUUGGUCAAAGGUCGGCAGAAGGUGUAAUGGGAU”, in that order: 59.8 nM and 146 nM.
The like results for “GGAUAGGACAGAGGAUAUACGUGCUAGAGAUACUAGCAAAAUUUCCUCACAUGAGGAUCACCCAUGUAGAAGGCUGUGCUAUCG” were, in that order, 16.4 nM and 343 nM.
In the case of “AGCUGGUGACAGCAAGAAAUUUCACAUGAGGAUCACCCAUGUAGAAGGCUGUACGGUUACCGUACAGAGGAUAUACAUAGAAAG”, the “apparent Kd” value came to 22.4 nM under setting [1] and 30.5 nM under setting [2].
